Experimental data published in ChEMBL document CHEMBL4665630, “Synthesis and biological evaluation of anthraquinone derivatives as allosteric phosphoglycerate mutase 1 inhibitors for cancer treatment” (Eur J Med Chem, 2019).
Blank lines part the entries; values can stand above or below the compound they belong to. Activity calls are given as the source filed them. The rule behind the calls is not given here.

Key:
[1] = test system: NCI-H1299; test: Antiproliferative activity against human H1299 cells assessed as reduction in cell viability measured after 72 hrs by MTT assay; assay type: functional, cell-based; details: NCI-H1299, 72 h
How it was run: (§1)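 Cells grown in RPMI-1640 (H1299, PC9) or F-12K (A549) with 10% FBS and penicillin/streptomycin; 2000 H1299 or A549 or 1000 PC9 cells per well, attached 24 h, exposed to inhibitor 72 h; MTT 0.5 mg/mL for 4 h, absorbance at 570 nm; mean ± s.d., n=3.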

[2] = molecular target: Phosphoglycerate mutase 1 (Homo sapiens, UniProt P18669); test: Inhibition of human recombinant PGAM1 by measuring decrease in OD by enzyme based assay
Phosphoglycerate mutase 1, sequence (P18669 whole entry): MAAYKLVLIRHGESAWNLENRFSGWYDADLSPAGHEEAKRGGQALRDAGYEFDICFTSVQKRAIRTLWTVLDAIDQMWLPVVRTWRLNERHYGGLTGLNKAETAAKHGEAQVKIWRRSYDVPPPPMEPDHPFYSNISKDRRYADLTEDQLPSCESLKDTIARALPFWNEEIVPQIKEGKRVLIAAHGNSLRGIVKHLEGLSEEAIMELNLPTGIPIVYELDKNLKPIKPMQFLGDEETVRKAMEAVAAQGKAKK
How it was run: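 C-terminal His6-tagged PGAM1, Ni-NTA purified, 4.6 nM, preincubated with inhibitor in DMSO; coupled enolase/pyruvate kinase M2/LDH system in 100 mM Tris-HCl, 100 mM KCl, 5 mM MgCl2, 1 mM ADP, 0.2 mM NADH, 4 mM 3PG; NADH loss read at 340 nm. Counter-screen without PGAM1 using 4 mM 2PG. Mean ± s.d., n=3.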

[3] = test system: PC-9; test: Antiproliferative activity against human PC-9 cells assessed as reduction in cell viability measured after 72 hrs by MTT assay; assay type: functional, cell-based; details: PC-9, 72 h; how it was run: as §1
[4] = test system: A549; test: Antiproliferative activity against human A549 cells assessed as reduction in cell viability measured after 72 hrs by MTT assay; assay type: functional, cell-based; details: A549, 72 h; how it was run: as §1
[5] = AUC (0 to infinity) in ICR mouse at 100 mg/kg, ip measured upto 24 hrs by LC-MS analysis; assay type: ADME, organism-based; parameters: route intraperitoneal, dose 100 mg/kg, time <=24; details: in vivo
How it was run: (§2)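 Male ICR mice, single intraperitoneal 100 mg/kg in 7% DMSO/7% Cremophor EL/86% PBS; heparinised blood at 0.25, 0.5, 1, 2, 4, 6, 10, 24 h; plasma extracted with methanol, quantified by HPLC against a standard curve (water/methanol with 0.1% TFA gradient); n = 3 animals per time point.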

[6] = Cmax in ICR mouse at 100 mg/kg, ip measured upto 24 hrs by LC-MS analysis; assay type: ADME, organism-based; parameters: route intraperitoneal, dose 100 mg/kg, time <=24; details: in vivo; how it was run: as §2
[7] = […] xenografted with human NCI-H1299 cells assessed as kidney histology at 100 mg/kg, ip qd upto 8 days by haematoxylin and eosin staining-based light microscopic analysis; assay type: organism-based; details: in vivo, 192 h, time <=8 day
How it was run: (§3)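 Nude mice (male, 4–6 weeks) given 5×10^6 H1299 cells in PBS subcutaneously at both flanks; at ~200 mm³ randomised to vehicle or 100 mg/kg i.p. once daily; volume (L×W×W)×π/6, body weight tracked; terminal tumour weights, Ki67 IHC on tumours, H&E of kidney and liver; mean ± s.e.m., unpaired t-test.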

[8] = Apparent oral clearance in ICR mouse at 100 mg/kg, ip measured upto 24 hrs by LC-MS analysis; assay type: ADME, organism-based; details: in vivo; how it was run: as §2
[9] = test system: NCI-H1299; test: Inhibition of anaerobic glycolysis in human NCI-H1299 cells assessed as decrease in glycolytic reserve pretreated for 12 hrs in presence of glucose/2-DG and oligomycin by […]; assay type: functional, cell-based
How it was run: (§4)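 H1299 cells, 10,000 per well, exposed to 10 or 20 µM or PBS for 12 h, then Seahorse XF96. Glycolysis stress: glucose 10 mM, oligomycin 1 µM, 2-DG 50 mM (ECAR). Mito stress: oligomycin 1 µM, FCCP 1 µM, rotenone/antimycin A 0.5 µM (OCR). Normalised to cell number; triplicates, mean ± s.d.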

[10] = test system: NCI-H1299; test: Induction of ROS production in human H1299 cells using carboxy-H2DCFDA at 10 to 20 uM incubated for 24 hrs by FACS analysis; assay type: functional, cell-based; details: dose microM 10-20
How it was run: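 H1299 cells, 2×10^5 per well, loaded 24 h after seeding with 12.5 µM carboxy-H2DCFDA for 60 min after PBS wash; harvested and analysed by flow cytometry, excitation 490/emission 530 nm.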

[11] = test system: NCI-H1299; test: Antitumor activity against human NCI-H1299 cells xenografted in ICR mouse assessed as tumor weight at 100 mg/kg,qd ip upto 8 days relative to control; assay type: functional, organism-based; details: nude, time day <=8, in the assay text read “nude mouse” for “ICR mouse”; how it was run: as §3
[12] = test system: NCI-H1299; test: Inhibition of oxidative phosphorylation in human NCI-H1299 cells assessed as decrease in oxygen consumption rate at 10 to 20 uM pretreated for 80 mins in presence of glucose/2-DG and oligomycin by seahorse XF24 extracellular flux analyzer assay; assay type: functional, cell-based; details: dose microM 10-20, time 80.0 min
[13] = test system: NCI-H1299; test: Inhibition of anaerobic glycolysis in human NCI-H1299 cells assessed as decrease in extracellular acidification rate at 10 to 20 uM pretreated for 12 hrs in presence of glucose/2-DG and oligomycin by seahorse XF96 extracellular flux analyzer assay; details: dose microM 10-20, time 12 h
[14] = test system: NCI-H1299; test: Inhibition of anaerobic glycolysis in human NCI-H1299 cells assessed as decrease in glycolytic capacity pretreated for 12 hrs in presence of glucose/2-DG and oligomycin by […] assay; assay type: functional, cell-based; how it was run: as §4
[15] = Tmax in ICR mouse at 100 mg/kg, ip measured upto 24 hrs by LC-MS analysis; assay type: ADME, organism-based; details: in vivo; how it was run: as §2
[16] = molecular target: 5'-AMP-activated protein kinase catalytic subunit alpha-2 (Homo sapiens) (UniProt P54646); test: Activation of AMPK in human H1299 cells assessed as increase in AMPK phosphorylation at 10 to 20 uM by Western blot analysis; assay type: cell-based; details: NCI-H1299, filed as activator, dose microM 10-20
5'-AMP-activated protein kinase catalytic subunit alpha-2 (Homo sapiens), sequence (P54646 whole entry, looked up): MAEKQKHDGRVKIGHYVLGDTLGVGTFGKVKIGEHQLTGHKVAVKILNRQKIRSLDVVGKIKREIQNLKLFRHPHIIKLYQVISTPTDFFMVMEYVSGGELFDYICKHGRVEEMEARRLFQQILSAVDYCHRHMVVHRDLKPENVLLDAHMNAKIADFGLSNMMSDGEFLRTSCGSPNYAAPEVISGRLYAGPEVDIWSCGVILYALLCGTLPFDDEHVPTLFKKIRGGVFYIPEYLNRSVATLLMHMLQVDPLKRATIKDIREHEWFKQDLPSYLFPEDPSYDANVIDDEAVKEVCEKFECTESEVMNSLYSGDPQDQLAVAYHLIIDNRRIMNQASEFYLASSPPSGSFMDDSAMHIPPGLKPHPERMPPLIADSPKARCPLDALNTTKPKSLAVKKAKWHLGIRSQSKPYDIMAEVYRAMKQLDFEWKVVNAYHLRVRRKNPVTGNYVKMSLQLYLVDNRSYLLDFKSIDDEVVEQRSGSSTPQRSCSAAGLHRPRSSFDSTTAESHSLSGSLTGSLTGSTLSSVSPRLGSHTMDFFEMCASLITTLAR

[17] = Apparent oral volume of distribution in ICR mouse at 100 mg/kg, ip measured upto 24 hrs by LC-MS analysis; assay type: ADME, organism-based; details: in vivo; how it was run: as §2
[18] = test system: NCI-H1299; test: Inhibition of oxidative phosphorylation in human NCI-H1299 cells assessed as decrease in maximal respiration at 10 to 20 uM pretreated for 12 hrs in presence of glucose/2-DG and oligomycin by […]; assay type: functional, cell-based; details: dose microM 10-20, time 12.0 hrs; how it was run: as §4
[19] = test system: NCI-H1299; test: Inhibition of oxidative phosphorylation in human NCI-H1299 cells assessed as decrease in spare capacity at 10 to 20 uM pretreated for 12 hrs in presence of glucose/2-DG and oligomycin by […]; assay type: functional, cell-based; details: dose microM 10-20, time 12.0 hrs; how it was run: as §4
[20] = test system: NCI-H1299; test: Antitumor activity against human NCI-H1299 cells xenografted in nude mouse assessed as tumor volume at 100 mg/kg,qd ip measured upto 8 days relative to control; details: time day <=8
[21] = test system: NCI-H1299; test: Reduction in lactate production in human H1299 cells at 10 to 20 uM incubated for 24 hrs colorimetry based lactate assay; assay type: functional, cell-based; details: dose microM 10-20
How it was run: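 Cells grown overnight at 37 °C; at 50% confluence switched to phenol red-free, serum-free RPMI for 1 h at 37 °C; medium lactate measured colorimetrically with a kit, normalised to microscope cell counts.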

[22] = test system: NCI-H1299; test: Inhibition of glucose metabolism in human H1299 cells assessed as reduction in ATP level at 10 to 20 uM; assay type: functional, cell-based; details: dose microM 10-20
[23] = test system: NCI-H1299; test: Inhibition of anaerobic glycolysis in human NCI-H1299 cells assessed as decrease in glycolysis rate pretreated for 12 hrs in presence of glucose/2-DG and oligomycin by […]; assay type: functional, cell-based; how it was run: as §4
[24] = Toxicity in nude mouse xenografted with human NCI-H1299 cells assessed as body weight loss at 100 mg/kg, ip qd upto 8 days; details: in vivo, 192 h
[25] = AUC (0 to 24 hrs) in ICR mouse at 100 mg/kg, ip measured upto 24 hrs by LC-MS analysis; assay type: ADME, organism-based; parameters: route intraperitoneal, dose 100 mg/kg, time <=24; details: in vivo; how it was run: as §2
[26] = test system: NCI-H1299; test: Inhibition of oxidative phosphorylation in human NCI-H1299 cells assessed as decrease in basal respiration at 10 to 20 uM pretreated for 12 hrs in presence of glucose/2-DG and oligomycin by […] assay; assay type: functional, cell-based; details: dose microM 10-20, time 12.0 hrs; how it was run: as §4
[27] = Half life in ICR mouse at 100 mg/kg, ip measured upto 24 hrs by LC-MS analysis; assay type: ADME, organism-based; details: in vivo; how it was run: as §2
[28] = Toxicity in nude mouse xenografted with human NCI-H1299 cells assessed as kidney and liver histology at 100 mg/kg, ip qd upto 8 days by haematoxylin and eosin staining-based light microscopic analysis; details: in vivo, 192 h

Compound: O=C1c2ccccc2C(=O)c2c1cc(NS(=O)(=O)c1cccs1)c(O)c2O
IC50 [1]: 25.8 µM
IC50 [2]: 0.84 µM

Compound: O=C1c2ccccc2C(=O)c2c1cc(NS(=O)(=O)c1ccc(Cl)s1)c(O)c2O
IC50 [1]: 17.7 µM
IC50 [2]: 0.55 µM
IC50 [3]: 16.1 µM
IC50 [4]: 12.2 µM

Compound: O=C1c2ccccc2C(=O)c2c1cc(NS(=O)(=O)c1ccc(-c3ccc(F)cc3)cc1)c(O)c2O
IC50 [1]: 6.2 µM
IC50 [2]: 0.26 µM
IC50 [3]: 5.4 µM
IC50 [4]: 12 µM

Compound: O=C1c2ccccc2C(=O)c2c1cc(NS(=O)(=O)c1ccc(-c3ccc(Cl)cc3)cc1)c(O)c2O
IC50 [1]: 6.3 µM
IC50 [2]: 0.14 µM
IC50 [3]: 6.6 µM
IC50 [4]: 6.8 µM

Compound: O=C1c2ccccc2C(=O)c2c1cc(NS(=O)(=O)c1ccc(Cl)c(C(F)(F)F)c1)c(O)c2O
IC50 [1]: 13 µM
IC50 [2]: 0.55 µM
IC50 [3]: 17.5 µM
IC50 [4]: 21.6 µM

Compound: O=C1c2ccccc2C(=O)c2c1cc(NS(=O)(=O)c1ccccc1)c(O)c2O
IC50 [1]: 21.3 µM
IC50 [2]: 1.5 µM

The next lines start with results.

IC50 [1]: 8.7 µM
IC50 [2]: 0.19 µM
IC50 [3]: 4.7 µM
IC50 [4]: > 100 µM
Compound: O=C1c2ccccc2C(=O)c2c1cc(NS(=O)(=O)c1ccc3ccccc3c1)c(O)c2O

IC50 [1]: 10.2 µM
IC50 [2]: 0.49 µM
IC50 [3]: 9.5 µM
IC50 [4]: 8.1 µM
Compound: CC(C)(C)c1ccc(S(=O)(=O)Nc2cc3c(c(O)c2O)C(=O)c2ccccc2C3=O)cc1

IC50 [1]: 27.3 µM
IC50 [2]: 0.48 µM
Compound: COc1cccc(S(=O)(=O)Nc2cc3c(c(O)c2O)C(=O)c2ccccc2C3=O)c1

IC50 [2]: > 10 µM
Compound: CN(C)S(=O)(=O)Nc1cc2c(c(O)c1O)C(=O)c1ccccc1C2=O

IC50 [1]: 10.3 µM
IC50 [2]: 2.6 µM
IC50 [3]: 11.6 µM
IC50 [4]: 9.2 µM
Compound: CC1CC(C)CN(c2ccc(S(=O)(=O)Nc3cc4c(c(O)c3O)C(=O)c3ccccc3C4=O)cc2)C1 (stereo not drawn)

IC50 [1]: 6.4 µM
AUC(0-inf) [5]: 245 µg·h/mL
Cmax [6]: 131 µg/mL
CL/F [8]: 0.193 mL/min
Tmax [15]: 0.25 h
Activity [16]: Active
IC50 [2]: 0.25 µM
Vd/F [17]: 71.64 mL
IC50 [3]: 4.8 µM
IC50 [4]: 10.3 µM
AUC(0-t) [25]: 239 µg·h/mL
half-life [27]: 4.28 h
Compound: O=C1c2ccccc2C(=O)c2c1cc(NS(=O)(=O)c1ccc(-c3ccccc3)cc1)c(O)c2O
Activity [7]: Non-Toxic
inhibition [9]: Dose-dependent effect
Activity [10]: Active
Activity [11]: Active
inhibition [12]: Active
inhibition [13]: Dose-dependent effect
inhibition [14]: Dose-dependent effect
inhibition [18]: Active
inhibition [19]: Active
Activity [20]: Active
Activity [21]: Active
inhibition [22]: Active
inhibition [23]: Dose-dependent effect
Activity [24]: Non-Toxic
inhibition [26]: Active
Activity [28]: Non-Toxic
